Legend:
Candida albicans = test: Antifungal activity against Candida albicans MTCC 183 at 150 ug/ml after 48 hrs by agar well diffusion method; assay type: functional; details: MTCC 183, 48 h, read-out: IZ
How it was run: (§1)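 Antifungal screen by agar well diffusion against C. albicans, C. glabrata, A. niger and A. parasiticus. Clotrimazole was the standard drug. Activity was recorded as zone of inhibition (ZOI, mm).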

Nakaseomyces glabratus = test: Antifungal activity against Candida glabrata MTCC3019 at 150 ug/ml after 48 hrs by agar well diffusion method; assay type: functional; details: MTCC3019, 48 h, read-out: IZ; how it was run: as §1
Aspergillus niger = test: Antifungal activity against Aspergillus niger MTCC 282 at 150 ug/ml after 48 hrs by agar well diffusion method; assay type: functional; details: MTCC 282, 48 h, read-out: IZ; how it was run: as §1
Aspergillus parasiticus = test: Antifungal activity against Aspergillus parasiticus MTCC 8850 at 150 ug/ml after 48 hrs by agar well diffusion method; assay type: functional; details: MTCC 8850, 48 h, read-out: IZ; how it was run: as §1
MCF7 = test: Anticancer activity against human MCF7 cells assessed as cell viability after 48 hrs by MTT microcultured tetrazolium assay; assay type: functional, cell-based; details: MCF7, 48 h
How it was run: (§2)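 MTT-microcultured tetrazolium viability read-out in MCF-7 and HepG2 cells exposed to test samples. Surviving fraction was plotted against drug concentration to give survival curves, and IC50 was taken from these curves.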

HepG2 = test: Anticancer activity against human HepG2 cells assessed as cell viability after 48 hrs by MTT microcultured tetrazolium assay; assay type: functional, cell-based; details: HepG2, 48 h; how it was run: as §2
Staphylococcus aureus = test: Antibacterial activity against Staphylococcus aureus MTCC 96 at 150 ug/ml after 24 hrs by agar well diffusion assay; assay type: functional; details: MTCC 96, 24 h, read-out: IZ
How it was run: (§3)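 Agar well diffusion screen against the two Gram-positive strains (S. aureus, S. pyogenes) and the two Gram-negative strains (P. aeruginosa, K. pneumoniae). Streptomycin was the reference drug. Activity was read as zone of inhibition (mm).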

Streptococcus pyogenes = test: Antibacterial activity against Streptococcus pyogenes MTCC 1926 at 150 ug/ml after 24 hrs by agar well diffusion assay; assay type: functional; details: MTCC 1926, 24 h, read-out: IZ; how it was run: as §3
Klebsiella pneumoniae = test: Antibacterial activity against Klebsiella pneumoniae MTCC 109 at 150 ug/ml after 24 hrs by agar well diffusion assay; assay type: functional; details: MTCC 109, 24 h, read-out: IZ; how it was run: as §3
Pseudomonas aeruginosa = test: Antibacterial activity against Pseudomonas aeruginosa MTCC 4673 at 150 ug/ml after 24 hrs by agar well diffusion assay; assay type: functional; details: MTCC 4673, 24 h, read-out: IZ; how it was run: as §3

Row | Structure (SMILES) | zone of inhibition at 150 µg/mL (Candida albicans) [mm] | zone of inhibition at 150 µg/mL (Nakaseomyces glabratus) [mm] | zone of inhibition at 150 µg/mL (Aspergillus niger) [mm] | zone of inhibition at 150 µg/mL (Aspergillus parasiticus) [mm] | IC50 (MCF7) [µM] | IC50 (HepG2) [µM] | zone of inhibition at 150 µg/mL (Staphylococcus aureus) [mm] | zone of inhibition at 150 µg/mL (Streptococcus pyogenes) [mm] | zone of inhibition at 150 µg/mL (Klebsiella pneumoniae) [mm] | zone of inhibition at 150 µg/mL (Pseudomonas aeruginosa) [mm]
1 | COc1ccc2c(c1)CCC1=C2N=c2s/c(=C\c3c[nH]c4ccc(C)cc34)c(=O)n2C1c1cccc([N+](=O)[O-])c1 (stereo unspecified) | 8 | 12 | 8 | 8 | > 200 | 51.6 | 17 | 17 | 17 | 8
2 | COc1ccc2c(c1)CCC1=C2N=c2s/c(=C\c3c[nH]c4ccc(Br)cc34)c(=O)n2C1c1cccc([N+](=O)[O-])c1 (stereo unspecified) | 8 | 8 | 10 | 10 | > 200 | > 200 | 19 | 16 | 17 | 8
3 | COc1ccc2c(c1)CCC1=C2N=c2s/c(=C\c3c[nH]c4ccccc34)c(=O)n2C1c1cccc([N+](=O)[O-])c1 (stereo unspecified) | 8 | 8 | 12 | 8 | > 200 | 70.3 | 8 | 8 | 8 | 8
4 | COc1ccc(C2C3=C(N=c4s/c(=C\c5c(C)[nH]c6ccccc56)c(=O)n42)c2ccc(OC)cc2CC3)cc1 (stereo unspecified) | 8 | 8 | 8 | 10 | 112 | > 200 | 8 | 8 | 8 | 8
5 | COc1ccc(C2C3=C(N=c4s/c(=C\c5c[nH]c6ccc(OC)cc56)c(=O)n42)c2ccc(OC)cc2CC3)cc1 (stereo unspecified) | 8 | 8 | 14 | 10 | 30.6 | 57.5 | 8 | 8 | 8 | 8
6 | O=c1/c(=C/c2c[nH]c3ccccc23)sc2n1C(c1cccc([N+](=O)[O-])c1)C1=C(N=2)c2ccccc2CC1 (stereo unspecified) | 8 | 10 | 12 | 12 | > 200 | 199 | 8 | 8 | 8 | 8
7 | COc1ccc2c(c1)CCC1=C2N=c2s/c(=C\c3c[nH]c4ccc(Br)cc34)c(=O)n2C1c1ccc(F)cc1 (stereo unspecified) | 8 | 10 | 8 | 8 | 8.96 | 22.1 | 22 | 8 | 18 | 22
8 | COc1ccc2c(c1)CCC1=C2N=c2s/c(=C\c3c[nH]c4ccc(OC)cc34)c(=O)n2C1c1ccc(F)cc1 (stereo unspecified) | 8 | 10 | 10 | 10 | 193 | 86.8 | 8 | 8 | 15 | 8
9 | COc1ccc2c(c1)CCC1=C2N=c2s/c(=C\c3c(C)[nH]c4ccccc34)c(=O)n2C1c1ccc(F)cc1 (stereo unspecified) | 8 | 8 | 12 | 8 | 82.4 | 73.8 | 13 | 8 | 16 | 13
10 | COc1cccc2c1C(=O)c1c(O)c3c(c(O)c1C2=O)C[C@@](O)(C(=O)CO)C[C@@H]3O[C@H]1C[C@H](N)[C@H](O)[C@H](C)O1 [DOXORUBICIN] | – | – | – | – | – | 1.1 | – | – | – | –
